Experimental data of several laboratories.
Compare with care: the assays were run in different laboratories.
AMY2: Pancreatic alpha-amylase (AMY2, Sus scrofa, UniProt P00690)
SIRT2: NAD-dependent protein deacetylase sirtuin-2 (SIRT2, Homo sapiens, UniProt Q8IXJ6)
Hydroxyacylglutathione hydrolase, mitochondrial: Hydroxyacylglutathione hydrolase, mitochondrial (Homo sapiens, UniProt Q16775)
Maoa: Amine oxidase [flavin-containing] A (Maoa, Rattus norvegicus, UniProt P21396)
HSD11B2: 11-beta-hydroxysteroid dehydrogenase type 2 (HSD11B2, Homo sapiens, UniProt P80365)

Cc1ccc(N(O)N=Nc2ccc(S(=O)(=O)Nc3onc(C)c3C)cc2)cc1  inhibition (AMY2; enzyme activity, inhibitor; 60 µg/mL): 21.1%
CC(=S)NCCCC[C@H](NC(=O)OCc1ccccc1)C(=O)N[C@@H](Cc1c[nH]c2ccccc12)C(=O)N[C@@H](CCCNC(=N)N)C(N)=O  inhibition (SIRT2; enzyme activity, inhibitor; 1 µM): 20%
O=C(NC1CCC1)[C@H](Cc1c[nH]c2ccccc12)NC(=O)[C@H](CCCCNC(=S)NCc1cc(O)no1)NS(=O)(=O)c1cccc(F)c1  inhibition (SIRT2; enzyme activity, inhibitor; 30 µM): 13%
CC/C(=N\NC(=O)NCc1cccc(O)c1)c1ccc(O)c(C)c1O  inhibition (Fibroblast growth factor receptor 3 (FGFR3, Homo sapiens, UniProt P22607, V555M); enzyme activity, inhibitor; 0.1 µM): 0.7%
CCOCCOCCNC(=S)NCCCC[C@H](NS(C)(=O)=O)C(=O)N[C@H](C)C(=O)N[C@@H](CCCNC(=N)N)C(N)=O  inhibition (SIRT2; enzyme activity, inhibitor; 100 µM): 16%
CCN(O)N=Nc1ccc(S(=O)(=O)Nc2nccs2)cc1  inhibition (AMY2; enzyme activity, inhibitor; 300 µg/mL): 63.2%
c1ccc(CN(CCN(Cc2ccccn2)Cc2ccccn2)Cc2ccccn2)nc1  inhibition (Hydroxyacylglutathione hydrolase, mitochondrial; cell-free assay; 100 µM): 47.6%
CCCC(=S)NCCCC[C@H](NS(C)(=O)=O)C(=O)N[C@H](C)C(=O)N[C@@H](CCCNC(=N)N)C(N)=O  inhibition (SIRT2; enzyme activity, inhibitor; 10 µM): 31%
COc1cc(C=CC(=O)CC(c2ccc(N(C)C)cc2)n2ccnc2)ccc1O (stereo not drawn)  inhibition (AMY2; enzyme activity, inhibitor, absorbance; 5 µg/mL): 77%
CCOCCOCCOCCNC(=S)NCCCC[C@H](NS(C)(=O)=O)C(=O)N[C@H](C)C(=O)N[C@@H](CCCNC(=N)N)C(N)=O  inhibition (SIRT2; enzyme activity, inhibitor; 100 µM): 13%
CCN(c1cc(C#CCN2CCOCC2)cc(C(=O)NCc2c(C)cc(C)[nH]c2=O)c1C)[C@H]1CC[C@H](N(C)CCOC)CC1  inhibition (N-lysine methyltransferase SMYD2 (SMYD2, Homo sapiens, UniProt Q9NRG4); enzyme activity, inhibitor; 1 µM): 8%
CCCCCCCCCCCCCC(=O)NNCCC[C@H](NC(=O)OCc1ccccc1)C(=O)N[C@@H](Cc1c[nH]c2ccccc12)C(=O)NC(C)C  inhibition (SIRT2; enzyme activity, inhibitor; 100 µM): 19%
O=C(NC1CCC1)[C@H](Cc1c[nH]c2ccccc12)NC(=O)[C@H](CCCCNC(=S)NCc1n[nH]c(=S)o1)NS(=O)(=O)c1cccc(F)c1  inhibition (SIRT2; enzyme activity, inhibitor; 30 µM): 11%
O=C(O)CN1CCN(CC(=O)O)CCN(CC(=O)O)CC1  inhibition (Hydroxyacylglutathione hydrolase, mitochondrial; cell-free assay; 100 µM): 0.85%
Cn1c(CNC(=S)NCCCC[C@H](NS(=O)(=O)c2cccc(F)c2)C(=O)N[C@@H](Cc2c[nH]c3ccccc23)C(=O)NC2CCC2)n[nH]c1=S  inhibition (SIRT2; enzyme activity, inhibitor; 30 µM): 43%
O=C(c1ccc(Cl)cc1)N(Cc1ccccc1)C1CCCCC1  inhibition (Maoa; cell-free assay; 10 µM): 5.1%
CC(C)c1c(C(=O)Nc2ccccc2)c(-c2ccccc2)c(-c2ccc(F)cc2)n1CC[C@@H](O)C[C@@H](O)CC(=O)O  inhibition (HSD11B2; enzyme activity, inhibitor; 20 µM, lysate): < 40%
CCCN(O)N=Nc1ccc(S(=O)(=O)Nc2cc(C)on2)cc1  inhibition (AMY2; enzyme activity, inhibitor; 240 µg/mL): 57.9%
COc1cc(C=Cc2cc(-c3ccc(N(C)C)cc3)nc(O)n2)ccc1O  inhibition (AMY2; enzyme activity, inhibitor, absorbance; 1.25 µg/mL): 50.3%
Cc1cccc(N(O)N=Nc2ccc(S(=O)(=O)Nc3onc(C)c3C)cc2)c1  inhibition (AMY2; enzyme activity, inhibitor; 240 µg/mL): 52.6%
COc1cc(C=CC(=O)CC(c2ccc([N+](=O)[O-])cc2)n2ccnc2)ccc1O (stereo not drawn)  inhibition (AMY2; enzyme activity, inhibitor, absorbance; 5 µg/mL): 75.6%
CN(O)N=Nc1ccc(S(=O)(=O)Nc2nccs2)cc1  inhibition (AMY2; enzyme activity, inhibitor; 60 µg/mL): 26.3%
CN(C)CCCN1c2ccccc2Sc2ccc(Cl)cc21  inhibition (HSD11B2; enzyme activity, inhibitor; 20 µM, lysate): < 40%
COc1cc(C=Cc2cc(-c3ccccc3)nc(O)n2)ccc1O  inhibition (AMY2; enzyme activity, inhibitor, absorbance; 1.25 µg/mL): 58.1%
Cc1ccc(N(O)N=Nc2ccc(S(=O)(=O)Nc3cc(C)on3)cc2)cc1  inhibition (AMY2; enzyme activity, inhibitor; 240 µg/mL): 68.4%
CCCCCCCCCCC[C@@H](C[C@@H]1OC(=O)[C@H]1CCCCCC)OC(=O)[C@H](CC(C)C)NC=O  inhibition (Pancreatic triacylglycerol lipase (PNLIP, Sus scrofa, UniProt P00591); enzyme activity, inhibitor, absorbance; 50 µg/mL): 92.2%
Cc1noc(NS(=O)(=O)c2ccc(N=NN(C)O)cc2)c1C  inhibition (AMY2; enzyme activity, inhibitor; 120 µg/mL): 42.1%
CCC(C)(C)C(=O)O[C@H]1C[C@@H](C)C=C2C=C[C@H](C)[C@H](CC[C@@H]3C[C@@H](O)CC(=O)O3)[C@H]21  inhibition (HSD11B2; enzyme activity, inhibitor; 20 µM, lysate): < 40%
C[C@H]1O[C@H](O[C@H]2[C@H](O)[C@@H](O)[C@@H](O[C@H]3[C@H](O)[C@@H](O)C(O)O[C@@H]3CO)O[C@@H]2CO)[C@H](O)[C@@H](O)[C@@H]1N[C@H]1C=C(CO)[C@@H](O)[C@H](O)[C@H]1O (stereo partly drawn)  inhibition (AMY2; enzyme activity, inhibitor; 150 µg/mL): 84.7%
Oc1cccc(Nc2nc(-c3ccc(F)cc3F)cs2)c1  inhibition (Maoa; cell-free assay; 10 µM): 14.4%
